From ChEMBL document CHEMBL1128223 (J Med Chem, 1995)

Key:
SK-OV-3 = experiment: Cytotoxicity was determined in vitro in SK-OV-3 cells (ovarian) of human tumor cell lines by using MTT assay; format: functional, cell-based
Method in brief: (§1)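 MTT microculture tetrazolium assay. Cells grown in α-MEM with 15% heat-inactivated FBS, glutamine, pyruvate, insulin and nonessential amino acids at 37 °C, 5% CO2. Seeded at 1500–4000 cells/well and allowed to adhere overnight. Exposed to compound for 48 h, then fresh medium for 48 h, quadruplicate per concentration. MTT 4 h, dye extracted in DMSO, A570 read. IC50 (50% cell kill) from four-parameter logistic fit.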

HT-29 [1] = experiment: Cytotoxicity was determined in vitro in HT-29 cells(colon) of human tumor cell lines by using MTT assay; format: functional, cell-based; method in brief: as §1
[2] = MDR ratio as the ratio of IC50 value against SKVLB to that of SKOV3,; format: functional
T47D = experiment: Cytotoxicity was determined in vitro in T47D cells(breast) of human tumor cell lines by using MTT assay; format: functional, cell-based
Method in brief: (§2)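 Cells grown in α-MEM with 15% heat-inactivated FBS, 2 mM L-glutamine, 1 mM pyruvate, insulin and nonessential amino acids at 37 °C, 5% CO2. Seeded at 1500–4000 cells/well and allowed to adhere overnight. Exposed to compound for 48 h, then to fresh medium for 48 h, in quadruplicate per concentration. MTT for 4 h, dye extracted in DMSO, A570 read. IC50 (50% cell kill) from four-parameter logistic fit.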

LOX IMVI = experiment: Cytotoxicity was determined in vitro in LOX cells (melanoma) of human tumor cell lines by using MTT assay; format: functional, cell-based; method in brief: as §2
SK-VLB = experiment: Cytotoxicity was determined in vitro in SKVLB cells(ovarian with upregulated MDRp-glycoprotein) of human tumor cell lines by using MTT assay; format: functional, cell-based; method in brief: as §1
Mus musculus [3] = experiment: The body weight loss was measured in mice in vivo by using the HT-29 Human colon Xenograft model at a dose of 12 mg/kg; format: functional
Method in brief: (§3)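 HT29 subcutaneous flank xenografts in female nu/nu mice, 6 per group. Compound in 0.1 M acetate buffer pH 5, 0.2 mL s.c., twice weekly for 5 weeks. Body weight monitored twice weekly. Value is group mean body weight loss, with ≥30% loss considered lethal. Dose ceiling set beforehand by dose-ranging in naive mice on the same schedule.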

Mus musculus [4] = experiment: In vivo efficacy of tumor growth ratio(T/B) of compound was calculated by using the HT-29 Human colon Xenograft model in mice at a dose of 9 mg/kg; format: functional
Method in brief: (§4)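 Female nu/nu mice (18–24 g) given 10^6 HT29 cells subcutaneously in the left axillary flank. Grouped at 6 per dose with matched body weight and palpable tumor of about 150 mm². Compound in 0.1 M sodium acetate pH 5, 0.2 mL s.c., twice weekly for 5 weeks. Volume = length × width²/2 by calipers. T/B = end-of-treatment mean volume divided by initial mean volume.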

Mus musculus [5] = experiment: In vivo efficacy of tumor growth ratio(T/B) of compound was calculated by using the HT-29 Human colon Xenograft model in mice at a dose of 3 mg/kg; format: functional
Method in brief: (§5)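 Female nu/nu mice, 10⁶ HT29 cells implanted subcutaneously in the flank. Groups of 6 started at about 150 mm2 palpable tumor. Compound in 0.1 M sodium acetate pH 5 given s.c. twice weekly for 5 weeks. Tumor volume from calipers as length × width²/2. T/B is mean volume at end of treatment divided by mean initial volume.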

Mus musculus [6] = experiment: The body weight loss was measured in mice in vivo by using the HT-29 Human colon Xenograft model at a dose of 3 mg/kg; format: functional
Method in brief: (§6)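 HT29 s.c. xenografts in female nu/nu mice, 6 per group. Compound given s.c. in 0.1 M sodium acetate pH 5, twice weekly for 5 weeks. Body weights monitored; mean body weight loss and deaths recorded per dose group. Dose range included the highest dose from a dose-ranging study in naive mice, in which ≥30% weight loss was considered lethal.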

Mus musculus [7] = experiment: (§7) The no. of deaths of mice(infected with HT-29 cells) was reported at a dose of 9 mg/kg; format: functional; method in brief: as §6
Mus musculus [8] = experiment: The body weight loss was measured in mice in vivo by using the HT-29 Human colon Xenograft model at a dose of 9 mg/kg; format: functional; method in brief: as §3
Mus musculus [9] = experiment: The no. of deaths of mice(infected with HT-29 cells) was reported at a dose of 12 mg/kg; format: ADME, organism-based; design: dose 12 mg/kg; settings: in vivo; method in brief: as §6
Mus musculus [10] = experiment: In vivo efficacy of tumor growth ratio(T/B) of compound was calculated by using the HT-29 Human colon Xenograft model in mice at a dose of 12 mg/kg; format: functional; method in brief: as §4
Mus musculus [11] = experiment: The no. of deaths of mice(infected with HT-29 cells) was reported at a dose of 3 mg/kg; format: functional; method in brief: as §6
Mus musculus [12] = experiment: In vivo efficacy of tumor growth ratio(T/B) of compound was calculated by using the HT-29 Human colon Xenograft model in mice at a dose of 6 mg/kg; format: functional; method in brief: as §4
Mus musculus [13] = experiment: The body weight loss was measured in mice in vivo by using the HT-29 Human colon Xenograft model at a dose of 6 mg/kg; format: functional; method in brief: as §3
Mus musculus [14] = experiment: The no. of deaths of mice(infected with HT-29 cells) was reported at a dose of 6 mg/kg; format: functional; method in brief: as §6
Mus musculus [15] = experiment: In vivo efficacy of tumor growth ratio(T/B) of compound was calculated by using the HT-29 Human colon Xenograft model in mice at a dose of 5 mg/kg; format: functional; method in brief: as §4
Mus musculus [16] = experiment: The no. of deaths of mice(infected with HT-29 cells) was reported at a dose of 7 mg/kg; format: functional; method in brief: as §6
Mus musculus [17] = experiment: The body weight loss was measured in mice in vivo by using the HT-29 Human colon Xenograft model at a dose of 7 mg/kg; format: functional; method in brief: as §3
Mus musculus [18] = experiment: The no. of deaths of mice(infected with HT-29 cells) was reported at a dose of 11 mg/kg; format: functional; method in brief: as §6
Mus musculus [19] = experiment: as §7; format: ADME, organism-based; design: dose 9 mg/kg; settings: in vivo; method in brief: as §6
HT-29 [20] = experiment: In vivo efficacy of tumor growth ratio(T/B) of compound was calculated by using the HT-29 Human colon Xenograft model in mice at a dose of 7 mg/kg; format: functional; method in brief: as §4
Mus musculus [21] = experiment: The body weight loss was measured in mice in vivo by using the HT-29 Human colon Xenograft model at a dose of 11 mg/kg; format: functional; method in brief: as §3
Mus musculus [22] = experiment: In vivo efficacy of tumor growth ratio(T/B) of compound was calculated by using the HT-29 Human colon Xenograft model in mice at a dose of 11 mg/kg; format: functional; method in brief: as §4
Mus musculus [23] = experiment: The body weight loss was measured in mice in vivo by using the HT-29 Human colon Xenograft model at a dose of 5 mg/kg; format: functional; method in brief: as §3
Mus musculus [24] = experiment: The no. of deaths of mice(infected with HT-29 cells) was reported at a dose of 5 mg/kg; format: functional; method in brief: as §6
Mus musculus [25] = experiment: The no. of deaths of mice(infected with HT-29 cells) was reported at a dose of 1 mg/kg; format: functional; method in brief: as §6
Mus musculus [26] = experiment: The body weight loss was measured in mice in vivo by using the HT-29 Human colon Xenograft model at a dose of 2 mg/kg; format: functional; method in brief: as §6
Mus musculus [27] = experiment: In vivo efficacy of tumor growth ratio(T/B) of compound was calculated by using the HT-29 Human colon Xenograft model in mice at a dose of 4 mg/kg; format: functional; method in brief: as §5
Mus musculus [28] = experiment: In vivo efficacy of tumor growth ratio(T/B) of compound was calculated by using the HT-29 Human colon Xenograft model in mice at a dose of 2 mg/kg; format: functional; method in brief: as §5
Mus musculus [29] = experiment: In vivo efficacy of tumor growth ratio(T/B) of compound was calculated by using the HT-29 Human colon Xenograft model in mice at a dose of 1 mg/kg; format: functional; method in brief: as §5
Mus musculus [30] = experiment: The body weight loss was measured in mice in vivo by using the HT-29 Human colon Xenograft model at a dose of 4 mg/kg; format: functional; method in brief: as §6
Mus musculus [31] = experiment: The no. of deaths of mice(infected with HT-29 cells) was reported at a dose of 4 mg/kg; format: functional; method in brief: as §6
Mus musculus [32] = experiment: The body weight loss was measured in mice in vivo by using the HT-29 Human colon Xenograft model at a dose of 1 mg/kg; format: functional; method in brief: as §6
Mus musculus [33] = experiment: The no. of deaths of mice(infected with HT-29 cells) was reported at a dose of 2 mg/kg; format: functional; method in brief: as §6

SMILES | IC50 (SK-OV-3) | IC50 (HT-29 [1]) | MDR ratio [2] | IC50 (T47D) | IC50 (LOX IMVI) | IC50 (SK-VLB) | Efficacy (Mus musculus [4]) | Efficacy (Mus musculus [5]) | BW loss (Mus musculus [6]) | BW loss (Mus musculus [8]) | Deaths (Mus musculus [11]) | also measured
COc1cccc2c1C(=O)c1c(O)c3c(c(O)c1C2=O)C[C@@](O)(C(=O)CO)C[C@@H]3O[C@H]1C[C@H](N)[C@H](O)[C@H](C)O1 [DOXORUBICIN] | 36 nM | 331 nM | 160 | 72 nM | 42 nM | 5650 nM |  |  |  |  |  | 
CC[C@@]1(O)C(=O)OCc2c1cc1n(c2=O)Cc2c-1nc1cc3c(cc1c2CN1CCN(C)CC1)OCCO3.O=C(O)C(F)(F)F | 16 nM | 6 nM | 6 | 38 nM | 1 nM | 102 nM | 0.8 | 5.5 | 8% | 7% | 0 | BW loss (Mus musculus [3]): 22%; Deaths (Mus musculus [7]): 0; Deaths (Mus musculus [9]): 2; Efficacy (Mus musculus [10]): 0.4; Efficacy (Mus musculus [12]): 1.6; BW loss (Mus musculus [13]): 5%; Deaths (Mus musculus [14]): 0
CC[C@@]1(O)C(=O)OCc2c1cc1n(c2=O)Cc2cc3c(CN(C)C)c(O)ccc3nc2-1 [TOPOTECAN] | 44 nM | 25 nM |  | 104 nM | 5 nM | 149 nM | 4.3 |  |  | 17% |  | Efficacy (Mus musculus [15]): 8.6; Deaths (Mus musculus [16]): 0; BW loss (Mus musculus [17]): 11%; Deaths (Mus musculus [18]): 0; Deaths (Mus musculus [19]): 2; Efficacy (HT-29 [20]): 7; BW loss (Mus musculus [21]): 23%; Efficacy (Mus musculus [22]): 2.9; BW loss (Mus musculus [23]): 15%; Deaths (Mus musculus [24]): 0
CC[C@@]1(O)C(=O)OCc2c1cc1n(c2=O)Cc2c-1nc1cc3c(cc1c2CCl)OCCO3 | 4 nM | 13 nM | 2 |  |  | 8 nM |  |  |  |  |  | 
CC[C@@]1(O)C(=O)OCc2c1cc1n(c2=O)Cc2c-1nc1cc3c(cc1c2CN1CCN(C)CC1)OCO3.O=C(O)C(F)(F)F | 4 nM | 2 nM |  | 30 nM | 0.5 nM | 17 nM |  | 0.9 | 12% |  | 0 | Deaths (Mus musculus [25]): 0; BW loss (Mus musculus [26]): 8%; Efficacy (Mus musculus [27]): 0.6; Efficacy (Mus musculus [28]): 1.7; Efficacy (Mus musculus [29]): 6.4; BW loss (Mus musculus [30]): 20%; Deaths (Mus musculus [31]): 0; BW loss (Mus musculus [32]): 11%; Deaths (Mus musculus [33]): 0
CC[C@@]1(O)C(=O)OCc2c1cc1n(c2=O)Cc2cc3ccccc3nc2-1 [CAMPTOTHECIN] | 37 nM | 46 nM |  | 207 nM | 48 nM | 41 nM |  |  |  |  |  | 
